# According to ChEMBL document CHEMBL1125181, “Naphthosultam derivatives: a new class of potent and selective 5-HT2 antagonists” (J Med Chem, 1991):
# Tests used:
# [1] = molecular target: T1, Adrenergic receptor alpha-1 (Rattus norvegicus, UniProt P15823+P23944+P43140); test: The concentration required to inhibit [3H]prazosin binding to Alpha-1 adrenergic receptor in rat brain membranes was measured (in vitro); format: cell membranes
# T1 sequence (P15823 whole entry): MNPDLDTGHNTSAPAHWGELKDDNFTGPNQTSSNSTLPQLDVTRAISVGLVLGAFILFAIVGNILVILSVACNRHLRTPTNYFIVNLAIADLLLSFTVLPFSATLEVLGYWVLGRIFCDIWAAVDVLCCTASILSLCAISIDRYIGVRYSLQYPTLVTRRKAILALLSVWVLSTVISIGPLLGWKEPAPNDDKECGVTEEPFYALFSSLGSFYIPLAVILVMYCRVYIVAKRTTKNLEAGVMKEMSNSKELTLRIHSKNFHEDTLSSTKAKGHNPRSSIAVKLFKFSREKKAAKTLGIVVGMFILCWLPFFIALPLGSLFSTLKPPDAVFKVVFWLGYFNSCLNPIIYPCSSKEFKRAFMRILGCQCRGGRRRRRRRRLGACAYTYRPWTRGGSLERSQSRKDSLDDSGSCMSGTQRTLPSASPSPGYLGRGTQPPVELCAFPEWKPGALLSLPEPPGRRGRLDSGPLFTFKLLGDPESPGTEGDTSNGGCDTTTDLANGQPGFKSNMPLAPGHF
# T1 sequence (P23944 whole entry): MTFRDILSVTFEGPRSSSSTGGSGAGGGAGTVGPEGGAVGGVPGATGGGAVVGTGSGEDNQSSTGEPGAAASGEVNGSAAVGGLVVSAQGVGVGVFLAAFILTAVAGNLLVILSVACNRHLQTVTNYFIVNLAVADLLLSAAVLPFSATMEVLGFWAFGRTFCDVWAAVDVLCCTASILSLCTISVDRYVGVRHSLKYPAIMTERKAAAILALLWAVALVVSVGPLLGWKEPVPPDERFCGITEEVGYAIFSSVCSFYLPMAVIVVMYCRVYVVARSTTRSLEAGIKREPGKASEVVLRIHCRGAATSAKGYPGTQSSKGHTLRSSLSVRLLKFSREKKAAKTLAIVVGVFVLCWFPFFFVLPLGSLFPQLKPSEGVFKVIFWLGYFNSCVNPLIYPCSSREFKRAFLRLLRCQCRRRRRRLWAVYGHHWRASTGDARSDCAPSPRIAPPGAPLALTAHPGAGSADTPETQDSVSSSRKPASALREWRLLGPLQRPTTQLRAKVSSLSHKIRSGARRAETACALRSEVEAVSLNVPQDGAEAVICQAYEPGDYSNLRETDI
# T1 sequence (P43140 whole entry): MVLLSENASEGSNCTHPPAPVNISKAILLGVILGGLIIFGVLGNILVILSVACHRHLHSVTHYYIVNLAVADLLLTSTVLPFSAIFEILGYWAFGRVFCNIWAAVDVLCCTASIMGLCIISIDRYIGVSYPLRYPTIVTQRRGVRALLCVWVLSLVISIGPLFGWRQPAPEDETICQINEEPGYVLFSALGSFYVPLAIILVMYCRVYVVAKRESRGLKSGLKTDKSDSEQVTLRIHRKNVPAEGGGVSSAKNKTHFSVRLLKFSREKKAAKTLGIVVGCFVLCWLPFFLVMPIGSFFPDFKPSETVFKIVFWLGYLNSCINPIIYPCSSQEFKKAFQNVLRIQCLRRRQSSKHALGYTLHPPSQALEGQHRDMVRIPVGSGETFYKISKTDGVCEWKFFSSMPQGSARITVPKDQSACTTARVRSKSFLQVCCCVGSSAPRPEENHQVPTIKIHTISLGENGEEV
# [2] = molecular target: Serotonin 2 (5-HT2) receptor (Rattus norvegicus, UniProt P30994+P08909+P14842); test: The concentration required to inhibit [3H]ketanserin binding to 5-hydroxytryptamine 2 receptor in rat brain membranes (in vitro); format: cell membranes
# Outline: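 Male Sprague-Dawley rat cortical membranes (0.15 mg/mL protein) in Tris-HCl pH 7.6 with BSA 2 mg/mL. Incubated 15 min at 37 °C with compound and [3H]ketanserin (final 0.4 nM). Nonspecific binding from 10⁻⁶ M methysergide. Filtration and scintillation counting. IC50 by nonlinear regression; mean of at least 2 runs, 6 concentrations in triplicate.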
# D(2) dopamine receptor [3] = molecular target: T2, D(2) dopamine receptor (Rattus norvegicus, UniProt P61169); test: The concentration required to inhibit [3H]spiperone binding to dopamine receptor D2 in rat brain membranes (in vitro); format: cell membranes
# T2 sequence (P61169 whole entry): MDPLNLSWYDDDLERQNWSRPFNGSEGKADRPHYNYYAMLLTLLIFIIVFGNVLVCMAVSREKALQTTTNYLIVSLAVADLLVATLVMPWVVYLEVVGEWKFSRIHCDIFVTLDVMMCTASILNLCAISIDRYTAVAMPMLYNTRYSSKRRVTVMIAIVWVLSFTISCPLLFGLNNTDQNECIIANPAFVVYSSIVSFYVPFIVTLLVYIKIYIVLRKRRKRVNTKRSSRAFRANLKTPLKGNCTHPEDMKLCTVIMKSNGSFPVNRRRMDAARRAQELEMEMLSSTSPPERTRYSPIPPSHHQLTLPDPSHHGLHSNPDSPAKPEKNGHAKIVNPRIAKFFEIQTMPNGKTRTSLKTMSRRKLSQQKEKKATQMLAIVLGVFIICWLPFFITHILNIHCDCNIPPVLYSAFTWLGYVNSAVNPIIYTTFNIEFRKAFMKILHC
# Outline: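 Rat striatal membranes (0.05 mg/mL protein) in Tris-HCl with BSA 2 mg/mL, NaCl, cinanserin 10⁻⁶ M and compound. [3H]spiperone (final 0.05 nM) added after 5 min, incubation continued 40 min. Nonspecific binding from 10⁻⁶ M sulpiride. Filtration and scintillation counting.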
# Mus musculus [4] = test: The concentration required to induce head twich in mice when given sc (in vivo); format: functional
# Outline: (§1)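 Mice, 6 per dose, dosed sc 60 min or po 90 min before mescaline 50 mg/kg ip. Observed for 2 min starting 15 min after mescaline; head twitches scored as all-or-none.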
# Rattus norvegicus [5] = test: The concentration required to induce head twich for 16 hours in rats when given po (in vivo); format: functional
# Outline: (§2)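 Rats, 6 per dose, dosed sc or po, then given mescaline 20 mg/kg iv 1 h later (6 or 16 h later for duration of action). Head twitches counted for 15 min from injection. Fewer than 3 twitches counted as antagonism.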
# Rattus norvegicus [6] = test: The concentration required to induce head twich for 6 hours in rats when given po (in vivo); format: functional; outline: as §2
# Rattus norvegicus [7] = test: The concentration required to induce head twich for 6 hours in rats when given sc (in vivo); format: functional; outline: as §2
# Rattus norvegicus [8] = test: The concentration required to induce head twich for 1 hours in rats when given po (in vivo); format: functional; outline: as §2
# [9] = molecular target: T1, Adrenergic receptor alpha-1; test: Binding constant against Alpha-1 adrenergic receptor (in vitro); format: protein assay
# Outline: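 Male Sprague-Dawley rat cerebrocortical membranes (0.15 mg/mL protein) in Tris-HCl pH 7.6 with BSA 2 mg/mL. Incubated 40 min at 25 °C with compound and [3H]prazosin (final 0.065 nM). Nonspecific binding from 10⁻⁶ M phentolamine. Filtration and scintillation counting. IC50 values are the mean of at least 2 runs, each with 6 concentrations in triplicate.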
# Mus musculus [10] = test: The concentration required to induce head twich in mice when given po (in vivo); format: functional; outline: as §1
# Histamine H1 receptor = Histamine H1 receptor (Cavia porcellus, UniProt P31389); test: Binding constant against histamine H1 receptor (in vitro)
# Sequence of Histamine H1 receptor (P31389 whole entry): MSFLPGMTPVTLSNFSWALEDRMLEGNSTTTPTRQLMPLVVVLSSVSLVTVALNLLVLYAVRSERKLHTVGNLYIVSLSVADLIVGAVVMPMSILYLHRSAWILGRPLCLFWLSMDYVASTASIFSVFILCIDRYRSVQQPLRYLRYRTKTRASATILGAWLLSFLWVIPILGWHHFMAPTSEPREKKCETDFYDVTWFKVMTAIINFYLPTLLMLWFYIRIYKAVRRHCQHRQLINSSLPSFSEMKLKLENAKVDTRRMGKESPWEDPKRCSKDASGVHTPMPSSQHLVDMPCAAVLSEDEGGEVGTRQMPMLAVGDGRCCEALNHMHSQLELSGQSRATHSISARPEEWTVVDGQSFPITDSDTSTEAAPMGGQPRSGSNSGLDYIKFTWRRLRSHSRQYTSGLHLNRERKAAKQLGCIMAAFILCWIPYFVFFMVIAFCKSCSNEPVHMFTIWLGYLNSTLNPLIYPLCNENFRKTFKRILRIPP
# Outline: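 Male guinea pig cerebellar membranes (0.35 mg/mL protein) in 50 mM sodium phosphate pH 7.5. Incubated 30 min at 25 °C with compound and [3H]mepyramine (final 0.7 nM). Nonspecific binding from 10⁻⁶ M promethazine. Filtration through glass-fibre filters and liquid scintillation counting.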
# Rattus norvegicus [11] = test: The concentration required to induce head twich for 16 hours in rats when given sc (in vivo); format: functional; outline: as §2
# D(2) dopamine receptor [12] = molecular target: T2, D(2) dopamine receptor; test: Binding constant against dopamine receptor D2 (in vitro)
# Outline: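 Rat striatal membranes (0.05 mg protein/mL, Tris-HCl with 2 mg/mL BSA, NaCl, 10^-6 M cinanserin) preincubated 5 min with test compound. [3H]spiperone (final 0.05 nM) then added for a further 40 min. Nonspecific binding defined with 10^-6 M sulpiride. Read-out by filtration and scintillation counting.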
# Rattus norvegicus [13] = test: The concentration required to induce head twich for 1 hours in rats when given sc (in vivo); format: functional; outline: as §2
IC50 [1],IC50 [2],IC50 (D(2) dopamine receptor [3]),SMILES,further results
64 nM,1 nM,–,O=S1(=O)c2cccc3cccc(c23)N1CCN1CCN(c2ccc(F)cc2)CC1,–
> 1000 nM,25 nM,> 1000 nM,O=[N+]([O-])c1ccc(N2CCN(CCCN3c4cccc5cccc(c45)S3(=O)=O)CC2)cc1,–
> 1000 nM,5 nM,> 1000 nM,O=S1(=O)c2cccc3cccc(c23)N1CCCN1CCN(c2ccc(Cl)cc2)CC1,–
52 nM,3 nM,> 1000 nM,O=S1(=O)c2cccc3cccc(c23)N1CCCN1CCN(c2ccccc2F)CC1,–
700 nM,4 nM,> 1000 nM,Cc1ccc(N2CCN(CCCN3c4cccc5cccc(c45)S3(=O)=O)CC2)cc1,–
> 1000 nM,7 nM,> 1000 nM,O=S1(=O)c2cccc3cccc(c23)N1CCCN1CCN(c2ccc(Br)cc2)CC1,–
75 nM,0.4 nM,473 nM,O=S1(=O)c2cccc3cccc(c23)N1CCCN1CCN(c2nsc3ccccc23)CC1,–
110 nM,0.3 nM,508 nM,O=S1(=O)c2cccc3cccc(c23)N1CCCN1CCN(c2ccc(O)cc2)CC1,–
27 nM,0.2 nM,385 nM,O=S1(=O)c2cccc3cccc(c23)N1CCCN1CCC(c2ccccc2)CC1,–
141 nM,2.6 nM,> 1000 nM,O=S1(=O)c2cccc3cccc(c23)N1CCCN1CCN(c2ccccc2)CC1,–
269 nM,6.3 nM,> 1000 nM,O=S1(=O)c2cccc3cccc(c23)N1CCCN1CCN(c2ccccn2)CC1,–
> 1000 nM,32 nM,> 1000 nM,O=S1(=O)c2cccc3cccc(c23)N1CCCN1CCN(c2ncccn2)CC1,–
688 nM,18 nM,> 1000 nM,O=S1(=O)c2cccc3cccc(c23)N1CCCN1CCN(c2cccc(F)c2)CC1,–
7.9 nM,0.1 nM,41 nM,O=C(c1ccc(F)cc1)C1CCN(CCCN2c3cccc4cccc(c34)S2(=O)=O)CC1,–
> 1000 nM,275 nM,> 1000 nM,O=S1(=O)c2cccc3cccc(c23)N1CCCN1CCN(c2ccc(C(F)(F)F)cc2)CC1,–
37 nM,–,23 nM,Cc1nc2sccn2c(=O)c1CCN1CCC(=C(c2ccc(F)cc2)c2ccc(F)cc2)CC1 [RITANSERIN],ED50 (Mus musculus [4]): 0.29 mg/kg; ED50 (Rattus norvegicus [5]): 18.4 mg/kg; ED50 (Rattus norvegicus [6]): 1.54 mg/kg; ED50 (Rattus norvegicus [7]): 0.55 mg/kg; ED50 (Rattus norvegicus [8]): 2.55 mg/kg; Ki [9]: 29 nM; ED50 (Mus musculus [10]): 0.09 mg/kg; Ki (Histamine H1 receptor): 6 nM; ED50 (Rattus norvegicus [11]): > 5 mg/kg; Ki (D(2) dopamine receptor [12]): 22 nM; ED50 (Rattus norvegicus [13]): 0.38 mg/kg
50 nM,11 nM,603 nM,O=S1(=O)c2cccc3cccc(c23)N1CCCN1CCC(=C(c2ccc(F)cc2)c2ccc(F)cc2)CC1,–
> 1000 nM,540 nM,> 1000 nM,O=S1(=O)c2cccc3cccc(c23)N1CCCN1CCN(c2nc3ccccc3s2)CC1,–
< 10 nM,7 nM,46 nM,O=S1(=O)c2cccc3cccc(c23)N1CCCN1CCC(n2c(O)nc3ccccc32)CC1,–
> 1000 nM,25 nM,> 1000 nM,COc1ccc(N2CCN(CCCN3c4cccc5cccc(c45)S3(=O)=O)CC2)cc1,–
> 1000 nM,200 nM,> 1000 nM,CCOC(=O)c1ccc(N2CCN(CCCN3c4cccc5cccc(c45)S3(=O)=O)CC2)cc1,–
144 nM,2.3 nM,990 nM,O=S1(=O)c2cccc3cccc(c23)N1CCCN1CCN(c2noc3ccccc23)CC1,–
181 nM,240 nM,> 1000 nM,O=S1(=O)N=C(N2CCN(CCCN3c4cccc5cccc(c45)S3(=O)=O)CC2)c2ccccc21,–

SMILES,IC50 [1],IC50 [2],IC50 (D(2) dopamine receptor [3]),further results
CS(=O)(=O)N(CCCN1CC=C(c2ccccc2)CC1)c1cccc2ccccc12,75 nM,5.1 nM,275 nM,–
CN(CCCN1CC=C(c2ccccc2)CC1)S(=O)(=O)c1cccc2ccccc12,–,> 100 nM,–,–
O=S1(=O)c2cccc3cccc(c23)N1CCCCN1CC=C(c2ccccc2)CC1,7.8 nM,2.1 nM,55 nM,–
O=S(=O)(c1ccccc1)N(CCCN1CC=C(c2ccccc2)CC1)c1ccccc1,35 nM,10 nM,80 nM,–
O=S1(=O)c2cccc3cccc(c23)N1CCCN1CC=C(c2ccccc2)CC1,192 nM,1 nM,1000 nM,–
O=C1c2cccc3cccc(c23)N1CCCN1CC=C(c2ccccc2)CC1,580 nM,9.8 nM,> 100 nM,–
O=S1(=O)c2cccc3cccc(c23)N1CCN1CC=C(c2ccccc2)CC1,98 nM,6.3 nM,> 100 nM,–
O=S1(=O)c2ccccc2-c2ccccc2N1CCCN1CC=C(c2ccccc2)CC1,10 nM,10 nM,110 nM,–
